ChEMBL document CHEMBL1130095, “Synthesis of analogs of 2-methoxyestradiol with enhanced inhibitory effects on tubulin polymerization and cancer cell growth” (J Med Chem, 1997)

Columns and labels:
HOP-62 = test: In vitro cytotoxicity value is the concentration corresponding to 50% growth inhibition against HOP-62(non small cell lung) cell line.; format: functional; settings: Homo sapiens
OVCAR-3 = test: In vitro cytotoxicity value is the concentration corresponding to 50% growth inhibition against OVCAR-3 (ovarian) cell line.; format: functional; settings: Homo sapiens
DU-145 = test: In vitro cytotoxicity value is the concentration corresponding to 50% growth inhibition against DU-145 (prostate) cell line.; format: functional; settings: Homo sapiens
[1] = test system: Panel (Carcinoma cell lines); test: Mean graph midpoint for growth inhibition of all human cancer cell lines; format: functional
HCT-116 = test: In vitro cytotoxicity value is the concentration of the compound corresponding to 50% growth inhibition against HCT116 (colon) cell line.; format: functional; settings: Homo sapiens
SN12C = test: In vitro cytotoxicity value is the concentration corresponding to 50% growth inhibition against SN12C (renal) cell line.; format: functional; settings: Homo sapiens
MDA-MB-435 = test: In vitro cytotoxicity value is the concentration corresponding to 50% growth inhibition against MDA-MB-435 (breast) cell line.; format: functional; settings: Homo sapiens
UACC-62 = test: In vitro cytotoxicity value is the concentration corresponding to 50% growth inhibition against UACC-62(melanoma) cell line.; format: functional; settings: Homo sapiens
SF-539 = test: In vitro cytotoxicity value is the concentration corresponding to 50% growth inhibition against […] (central nervous system) cell line.; format: functional; settings: Homo sapiens
Tubulin = Tubulin (Bos taurus, UniProt Q6B856+Q862L2+Q862F3); test: The compound was evaluated for inhibition of tubulin polymerization, which is purified from bovine brain; format: functional
Outline: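 Electrophoretically homogeneous bovine brain tubulin at 1.2 mg/mL (12 µM), preincubated at 26 °C with varying compound concentrations, then chilled on ice before GTP was added. Assembly was followed at 26 °C by turbidity at 350 nm, and the extent was read at 20 min. IC50 was derived graphically from at least two independent assays.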

Tubulin (Bos taurus) = Tubulin (Bos taurus) (UniProt Q6B856+Q862L2+Q862F3); test: The compound was evaluated for inhibition of colchicine binding to tubulin.; format: protein assay; settings: concentration not given here
Outline: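 Mixtures held 1.0 µM bovine brain tubulin (0.1 mg/mL), 5.0 µM [³H]colchicine and 50 µM inhibitor, incubated 10 min at 37 °C. Bound-colchicine inhibition is given as percent, from triplicate samples in each experiment.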

## C[C@]12CC[C@@H]3c4cc(OCC(F)(F)F)c(O)cc4C(=O)C[C@H]3[C@@H]1CC[C@@H]2O
HOP-62
  GI50: 8.7 µM
OVCAR-3
  GI50: 3.5 µM
DU-145
  GI50: 15 µM
[1]
  GI50: 9.8 µM
HCT-116
  GI50: 3.7 µM
SN12C
  GI50: 24 µM
MDA-MB-435
  GI50: 27 µM
UACC-62
  GI50: 3.3 µM
SF-539
  GI50: 5.1 µM
Tubulin
  IC50: 24 µM
Tubulin (Bos taurus)
  inhibition: 1.7%
